From ChEMBL document CHEMBL3860044, “The Rational Design, Synthesis, and Antimicrobial Properties of Thiophene Derivatives That Inhibit Bacterial Histidine Kinases” (J Med Chem, 2016)
≈ marks a conversion by molar mass, not a printed value. Calls of active or inactive are those of the source. The calls are words filed in the database; no cut-off is given here.

Columns and labels:
[1] = system: Bacillus subtilis subsp. subtilis str. JH642; assay: Bactericidal activity against Bacillus subtilis JH642 assessed as clearing of bacterial culture at 50 ug/ml upto 9 hrs; format: functional
Method in brief: (§1)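 B. subtilis JH642 grown overnight in LB, diluted into 20 mL LB at OD600 0.05, grown at 37 °C. Compound added at OD600 0.5–0.6. OD600 followed before and after addition over several hours. Vancomycin served as bactericidal control and chloramphenicol as bacteriostatic control.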

Staphylococcus aureus [2] = assay: Bactericidal activity against methicillin-resistant Staphylococcus aureus USA300 TCH1516 at 50 ug/ml upto 9 hrs; format: functional; settings: USA300_TCH1516
Method in brief: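 Culture inoculated at OD600 0.05 and grown until OD600 reaches 0.5–0.6, when additives are added; chloramphenicol and vancomycin serve as controls. OD600 is followed before and after addition for several hours. For S. aureus the assay uses fewer time points and a smaller volume.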

Staphylococcus aureus [3] = assay: Antimicrobial activity against methicillin-resistant Staphylococcus aureus USA300 TCH1516 at 30 ug after 20 hrs by disk diffusion assay; format: functional; settings: USA300_TCH1516
[4] = system: Bacillus subtilis subsp. subtilis str. JH642; assay: Bactericidal activity against Bacillus subtilis JH642 assessed as bacterial cell lysis at 50 ug/ml upto 9 hrs; format: functional; method in brief: as §1
Escherichia coli = settings: 200 uM
Staphylococcus aureus [5] = assay: Bactericidal activity against Staphylococcus aureus ATCC 29213 by broth microdilution method; format: functional
Method in brief: (§2)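 Clinical resistant isolates and quality control strains (S. aureus ATCC 29213, E. coli ATCC 25922) are tested by EUCAST broth microdilution with a 10⁶ bacteria/mL inoculum, in triplicate, with or without a fixed adjuvant concentration. For MBC, the MIC dilution and at least two more concentrated dilutions are plated and CFU/mL counted.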

Staphylococcus aureus [6] = assay: Antibacterial activity against penicillin G-resistant/penicillinase producing Staphylococcus aureus isolate C1P15 by broth microdilution method; format: functional
Method in brief: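 Broth microdilution per EUCAST on the clinical S. aureus isolate C1P15 (penicillinase producer, penicillin G resistant). Inoculum 10⁶ bacteria per mL. Run in triplicate. S. aureus ATCC 29213 served as the quality-control strain.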

Staphylococcus aureus [7] = assay: Antibacterial activity against Staphylococcus aureus ATCC 29213 by broth microdilution method; format: functional; method in brief: as §2
Staphylococcus aureus [8] = assay: Bactericidal activity against penicillin G-resistant/penicillinase producing Staphylococcus aureus isolate C1P15 by broth microdilution method; format: functional
Method in brief: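 MBC on clinical S. aureus isolate C1P15 (penicillinase, penicillin G resistant), following EUCAST broth microdilution at 10⁶ bacteria per mL, in triplicate. The MIC dilution and at least two more concentrated dilutions were plated and enumerated as CFU/mL. S. aureus ATCC 29213 served as quality control.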

CN[C@H](CC(C)C)C(=O)N[C@H]1C(=O)N[C@@H](CC(N)=O)C(=O)N[C@H]2C(=O)N[C@H]3C(=O)N[C@H](C(=O)N[C@H](C(=O)O)c4cc(O)cc(O)c4-c4cc3ccc4O)[C@H](O)c3ccc(c(Cl)c3)Oc3cc2cc(c3O[C@@H]2O[C@H](CO)[C@@H](O)[C@H](O)[C@H]2O[C@H]2C[C@](C)(N)[C@H](O)[C@H](C)O2)Oc2ccc(cc2Cl)[C@H]1O
Activity [1]: Active
Activity (Staphylococcus aureus [2]): Active
Activity (Staphylococcus aureus [3]): Active
Activity [4]: Active

O=C(O)c1cn(C2CC2)c2cc(N3CCNCC3)c(F)cc2c1=O
inhibition (Escherichia coli): Active

Cc1onc(-c2ccccc2Cl)c1C(=O)N[C@@H]1C(=O)N2[C@@H]1SC(C)(C)[C@@H]2C(=O)O [CLOXACILLIN]
MBC (Staphylococcus aureus [5]): 1 µg/mL (≈ 2.29 µM)
MIC (Staphylococcus aureus [6]): 1 µg/mL (≈ 2.29 µM)
MIC (Staphylococcus aureus [7]): 1 µg/mL (≈ 2.29 µM)
MBC (Staphylococcus aureus [8]): 1 µg/mL (≈ 2.29 µM)
